Measurements from PubChem BioAssay.
The list shows a part of the results. Calls of active or inactive are those of the source.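 Rule for the calls, unless noted: active = signal rise of 40% or more at 20 µM, treated as a fluorescence artifact; inactive = the rest.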

test system: not listed separately; assay: Rh110 fluorescence interference by putative Apaf-1 inhibitors, confirmation, artefact control for Apaf-1 inhibitor project, biochemical, 20 µM (AID 504615); conditions: quenched caspase reaction, at 20 µM, stronger effect = higher value

Compound	activation (fluorescence interference)
C#CCOCCOCCOCCNc1nc(N2CCN(C(=O)CCCCCCCCCCNC(=O)[C@H](CCCCN)n3cc(C)nn3)CC2)nc(N2CCN(C(=O)CCCCCCCCCCNC(=O)[C@H](CO)n3cc(CCCSC)nn3)CC2)n1	3.38% (inactive)
c1ccc(C[C@H]2CNCCN2CCC23CC4CC(CC(C4)C2)C3)cc1	-3.75% (inactive)
Nc1ccc2nn(-c3ccc(Cl)cc3)nc2c1	0.47% (inactive)
Cc1ccc2nc(N3CCN(C(=O)c4ccco4)CC3)sc2c1	-1.75% (inactive)
O=C1Nc2ccc([N+](=O)[O-])cc2C1=Nc1cccc(CO)c1	-4.07% (inactive)
C=CCn1c(N)c(C(=O)OCC(C)C)c2nc3ccccc3nc21	12% (inactive)
CCOc1c(Br)cc(/C=C2\C(=O)N(CCC#N)N=C2C)cc1OC	1.73% (inactive)
O=S(=O)(Nc1ccc(O)c2ccccc12)c1ccc(OC(F)(F)F)cc1	-2.71% (inactive)
O=C(O)c1cc(Cl)c(Cl)cc1C(=O)Nc1cccc2ncccc12	-4.02% (inactive)
COc1ccc(NC(=O)CN(Cc2ccccc2)S(C)(=O)=O)cc1OC	2.48% (inactive)
O=C(N/N=C\c1cccnc1)c1cc(-c2ccccc2)nc2c(Cl)cccc12	2.87% (inactive)
CCC(C)(C)c1ccc(OCC(=O)N(C)C)c(C(C)(C)CC)c1	8.45% (inactive)
CC1=NN(c2ccc(Cl)c(C(=O)O)c2)C(=O)/C1=C/c1ccc(-c2ccccc2[N+](=O)[O-])o1	6.42% (inactive)
CC(=O)Nc1ccc(Nc2cc(C)nc(Nc3ccc(NC(C)=O)cc3)n2)cc1	4.46% (inactive)
O=[N+]([O-])c1c(NCCO)cc(Sc2nc3ccccc3s2)c2nonc12	4.65% (inactive)
c1ccc(CSc2nnc(-c3ccco3)c(-c3ccco3)n2)cc1	6.26% (inactive)

test system: not listed separately; assay: Peg3 promoter reporter inhibitors, retest, confirmation, cell-based, HeLa, luciferase reporter, single concentration (AID 602417;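 active = at 20 µM dose, 40% or more inhibition averaged across four replicates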); conditions: HeLa PEG-Prom luciferase reporter, luminescence, overnight; at 20 µM; stronger effect = higher value

Compound	inhibition
Cc1cccc(NC(=O)c2nc(S(=O)(=O)Cc3ccccc3)ncc2Cl)c1	98.3% (active)
CN(C)CC(O)COc1ccc(C(C)(C)c2ccc(OCC(O)CN(C)C)cc2)cc1 (centres undefined)	53% (active)
COc1cccc(/C=N/Nc2cc(C)nc(-c3ccccc3O)n2)c1O	94.4% (active)

test system: not listed separately; assay: inhibitors of PAF-induced NF-kB signaling, retest, confirmation, cell-based, GFP fluorescence, single concentration (AID 602472; in the data active = inhibition above about 40%;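 note: stimulus PAF is a Pseudomonas aeruginosa filtrate and not platelet activating factor; plate controls were DMSO wells with stimulus for no effect and unstimulated DMSO wells for full effect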); conditions: KKLEB CF airway cells, overnight, at 5 µM, stronger effect = higher value
In short: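 Assay system: KKLEB immortalized cystic fibrosis airway epithelial cells with NFkB-GFP reporter. Buffer or medium: medium with 2% FBS for cells, serum-free medium for stimulus. Dosing: 5 µM single dose. Times: 2 h compound pretreatment at 37 °C, overnight PAF exposure. Measured by: GFP fluorescence of NFkB reporter.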

Compound	inhibition
CC(=O)Nc1ccc(NC(=O)C(C)OC(=O)c2ccccc2C(=O)c2ccc(Cl)c([N+](=O)[O-])c2)cc1 (centres undefined)	72.6% (active)
Cc1cccc(NC(=O)c2nc(S(=O)(=O)Cc3ccccc3)ncc2Cl)c1	96.7% (active)
O=C(Nc1ccc(C(=O)N2CCOCC2)cc1)Nc1cccc(C(F)(F)F)c1	58.5% (active)

test system: not listed separately; assay: HIF-2a reporter inhibitor retest, confirmation, luminescence, 786-0 RCC cells (AID 651580;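 active = mean inhibition across four replicates of at least 40 percent at the single tested concentration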); conditions: HIF-2a luciferase reporter luminescence, overnight, at 18.8 µM, stronger effect = higher value

Compound	inhibition
CCN(CC)S(=O)(=O)c1ccc(NC(=O)c2cccnc2Cl)c(NC(=O)c2cccnc2Cl)c1	91.6% (active)
Cc1[nH]c(=O)c(C(=O)/C=C/c2ccccc2)c2c1CCCC2	81.1% (active)
Cc1cccc(NC(=O)c2nc(S(=O)(=O)Cc3ccccc3)ncc2Cl)c1	100% (active)
CC1CCCCC1NC(=O)/C(C#N)=C/C=C/c1ccccc1[N+](=O)[O-] (centres undefined)	50.3% (active)
Cc1ccc(CS(=O)(=O)c2ncc(Cl)c(C(=O)Nc3nnc(C)s3)n2)cc1	31.5% (inactive)

test system: not listed separately; assay: HIF-1a luciferase reporter signal reduction – MiaPaCa-2 cells, single concentration, counter-screen for HIF-2a inhibitor project, confirmation (AID 651589;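 active = mean inhibition of the reporter signal across four replicates at the single tested dose of 50% or more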); conditions: MiaPaCa-2 HIF-1a luciferase reporter, desferoxamine, overnight; at 18.8 µM; stronger effect = higher value

Compound	inhibition
CCN(CC)S(=O)(=O)c1ccc(NC(=O)c2cccnc2Cl)c(NC(=O)c2cccnc2Cl)c1	62.3% (active)
Cc1[nH]c(=O)c(C(=O)/C=C/c2ccccc2)c2c1CCCC2	105% (active)
Cc1cccc(NC(=O)c2nc(S(=O)(=O)Cc3ccccc3)ncc2Cl)c1	103% (active)
CC1CCCCC1NC(=O)/C(C#N)=C/C=C/c1ccccc1[N+](=O)[O-] (centres undefined)	106% (active)
Cc1ccc(CS(=O)(=O)c2ncc(Cl)c(C(=O)Nc3nnc(C)s3)n2)cc1	104% (active)

test system: not listed separately; assay: inhibitors of PAF-induced NFkB signaling in CF airway cells, dose response, cell-based, uHTS hits, panel, cytotoxicity readout (AID 624344); conditions: CF bronchial epithelial cells, PAF-induced NFkB reporter inhibition, with PAF, run 1; at 79 µM (top of the series) unless noted

Compound	inhibition [%]
CC(=O)Nc1ccc(NC(=O)C(C)OC(=O)c2ccccc2C(=O)c2ccc(Cl)c([N+](=O)[O-])c2)cc1 (centres undefined)	102
Cc1cccc(NC(=O)c2nc(S(=O)(=O)Cc3ccccc3)ncc2Cl)c1	86.6
O=C(Nc1ccc(C(=O)N2CCOCC2)cc1)Nc1cccc(C(F)(F)F)c1	108

test system: not listed separately; assay: as above; conditions: CF bronchial epithelial cells, PAF-induced NFkB reporter inhibition, with PAF, run 2; at 79 µM (top of the series) unless noted

Compound	inhibition [%]
CC(=O)Nc1ccc(NC(=O)C(C)OC(=O)c2ccccc2C(=O)c2ccc(Cl)c([N+](=O)[O-])c2)cc1 (centres undefined)	98.8
Cc1cccc(NC(=O)c2nc(S(=O)(=O)Cc3ccccc3)ncc2Cl)c1	95.1
O=C(Nc1ccc(C(=O)N2CCOCC2)cc1)Nc1cccc(C(F)(F)F)c1	94.7

molecular target: Tumor necrosis factor receptor superfamily member 10B (Homo sapiens) (UniProt O14763); assay: caspase-8 TRAIL sensitization, hit retest, confirmation, cell-based, NB7+caspase-8, with/without TRAIL, luminescence panel (AID 651596; in the data active = activity above about 50%); conditions: NB7 neuroblastoma + caspase-8, TRAIL sensitization, luminescence viability, with TRAIL, mean of runs, at 10 µM, stronger effect = higher value
Sequence (O14763 whole entry, looked up): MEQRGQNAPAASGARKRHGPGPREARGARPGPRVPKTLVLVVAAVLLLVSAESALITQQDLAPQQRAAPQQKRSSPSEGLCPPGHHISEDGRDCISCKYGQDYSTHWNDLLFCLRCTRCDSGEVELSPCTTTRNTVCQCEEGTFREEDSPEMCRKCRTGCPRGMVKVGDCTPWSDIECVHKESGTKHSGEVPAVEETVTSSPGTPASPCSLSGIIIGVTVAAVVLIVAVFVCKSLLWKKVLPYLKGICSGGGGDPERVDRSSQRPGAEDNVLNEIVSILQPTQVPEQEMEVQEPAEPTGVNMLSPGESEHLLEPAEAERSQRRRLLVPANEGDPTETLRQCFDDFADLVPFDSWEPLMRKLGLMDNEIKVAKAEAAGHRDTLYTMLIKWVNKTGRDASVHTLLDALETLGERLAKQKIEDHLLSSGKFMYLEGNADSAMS

Compound	activity [%]
O=C(CC(O)(C(F)(F)F)C(F)(F)F)Nc1ccc(Cl)c(Cl)c1	61.6
Cc1cccc(NC(=O)c2nc(S(=O)(=O)Cc3ccccc3)ncc2Cl)c1	55.2
COc1ccc(C(CCN(Cc2ccc(OC)c(OC)c2)C(=O)CCl)c2ccccc2)cc1 (centres undefined)	99.7
Cc1ccc(CS(=O)(=O)c2ncc(Cl)c(C(=O)Nc3nnc(C)s3)n2)cc1	97.2
CCOC(=O)/C(=C\c1ccc([N+](=O)[O-])cc1)C(=O)c1cc(C(C)=O)c(Nc2ccccc2)s1	95.3
COc1cc(NC(=O)c2[nH]cnc2C(N)=O)cc(C(=O)Nc2cccc(C(F)(F)F)c2)c1	86.1
